# In ChEMBL document CHEMBL1128194, “A new series of pyridinone derivatives as potent non-nucleoside human immunodeficiency virus type 1 specific reverse transcriptase inhibitors” (J Med Chem, 1995):
# How the values were obtained:
# CEM-SS [1] = assay: Specific index of IC50 and CC50 on HIV-1 IIIB wild type; format: functional
# CEM-SS [2] = assay: The compound was tested for inhibition of nevirapine HIV-1 resistant strain; format: functional, cell-based; settings: Homo sapiens
# How it was run: (§1)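 Cells infected with 100 TCID50 virus for 30 min. Unbound virus removed by two washes, then cells cultured 5 days with a range of compound concentrations. Virus production read as particle-associated RT activity in the culture supernatant. IC50 taken from a computer-generated median effect plot of the dose–effect data.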
# [3] = tested on: Human immunodeficiency virus 1; assay: Inhibition of wild type HIV-1-IIIB strain replication in CEM-SS cells; format: functional, organism-based; settings: Human immunodeficiency virus 1, CEM-SS
# How it was run: (§2)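 Cells were infected with 100 TCID50 for 30 min and washed twice to remove unbound virus. They were then cultured 5 days with a range of compound concentrations. Virus production was quantified as particle-associated RT activity in the supernatant. IC50 was derived from a computer-generated median-effect plot of dose–effect data.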
# [4] = Specific index of IC50 and CC50 on HIV-1 Nevirapine resistant strain; format: functional
# CEM-SS [5] = assay: Cytotoxicity against wild type HIV-1-IIIB strain infected CEMSS cells.; format: functional; settings: Homo sapiens
# How it was run: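 Uninfected cells were incubated with compound for 5 days. Viability was read by MTT reduction to formazan at OD540. CC50 is the concentration that halves OD540, taken from a median-effect computer analysis.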
# CEM-SS [6] = assay: The compound was tested for inhibition of wild type HIV-1-IIIB strain; format: functional, cell-based; settings: Homo sapiens; how it was run: as §2
# [7] = target: Human immunodeficiency virus type 1 reverse transcriptase (Human immunodeficiency virus 1, UniProt Q72547); assay: Inhibition of HIV-1 reverse transcriptase (RT)
# How it was run: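 Recombinant HIV-1 RT (20–50 nM) was expressed in yeast. Assays ran 10 min at 37 °C in 50 mM Tris-HCl pH 8.0 with 5 mM MgCl2, 4 mM DTT, 80 mM KCl and BSA. Template-primer was poly(C)-oligo(dG) (5:1, 0.48 A260/mL), with 2 μM dGTP plus [3H]dGTP. Product was precipitated with cold TCA/pyrophosphate, filtered and scintillation counted. Compounds were in DMSO, with matched DMSO controls.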
# CEM-SS [8] = assay: The compound was tested for cytotoxicity against nevirapine HIV-1 resistant strain infected CEMSS cells; format: functional; settings: Homo sapiens
# CEM-SS [9] = assay: The compound was tested for inhibition of Nevirapine resistant HIV-1 (N119) cells; format: functional, cell-based; settings: Homo sapiens; how it was run: as §1
compound,measurement,setting,value
CCc1cnc(O)c(N)c1Sc1cc(C)cc(C)c1,Specific index,CEM-SS [1],>1000
same,IC50,CEM-SS [2],6.7 µM
same,IC50,[3],0.01 µM
same,Specific index,[4],> 1
same,CC50,CEM-SS [5],> 10 µM
Cc1cnc(O)c([N+](=O)[O-])c1Sc1ccccc1,IC50,[3],> 10 µM
same,CC50,CEM-SS [5],> 10 µM
CCOC(=O)c1c(O)nc(C)c(CC)c1Sc1cc(C)cc(C)c1,Specific index,CEM-SS [1],>3333
same,IC50,CEM-SS [2],2.2 µM
same,IC50,[3],0.003 µM
same,Specific index,[4],> 4.5
same,CC50,CEM-SS [5],> 10 µM
CCCCCCC(=O)Nc1c(O)ncc(C)c1Sc1cc(C)cc(C)c1,IC50,CEM-SS [6],> 10 µM
same,CC50,CEM-SS [5],> 10 µM
CC(=O)Nc1c(O)ncc(C)c1Sc1cc(C)cc(C)c1,IC50,[7],> 4 µM
same,Specific index,CEM-SS [1],>1492
same,IC50,CEM-SS [2],> 100 µM
same,IC50,[3],0.067 µM
same,CC50,CEM-SS [5],> 100 µM
Cc1cccc(Sc2c(C)c[nH]c(=O)c2N)c1,IC50,[7],> 4 µM
CC(C)=CCN1Cc2cc(Cl)cc3[nH]c(=S)n(c23)C[C@@H]1C,IC50,[3],> 10 µM
same,CC50,CEM-SS [5],> 10 µM
Cc1cccc(Sc2c(C)cnc(O)c2N)c1,Specific index,CEM-SS [1],>55
same,IC50,CEM-SS [2],41.5 µM
same,IC50,[3],1.4 µM
same,Specific index,[4],> 1
same,CC50,CEM-SS [8],78 µM
same,CC50,CEM-SS [5],78 µM
Cc1cc(C)cc(Sc2c(C)cnc(O)c2[N+](=O)[O-])c1,IC50,[7],> 10 µM
same,Specific index,CEM-SS [1],>83
same,IC50,[3],0.12 µM
same,IC50,CEM-SS [9],> 10 µM
same,CC50,CEM-SS [5],> 10 µM
Cc1cn([C@H]2C[C@H](N=[N+]=[N-])[C@@H](CO)O2)c(=O)[nH]c1=O [ZIDOVUDINE],CC50,CEM-SS [5],> 100 µM
CCc1c(C)nc(O)c(NC(C)=O)c1Sc1cc(C)cc(C)c1,Specific index,CEM-SS [1],1600
same,IC50,CEM-SS [2],4.3 µM
same,IC50,[3],0.05 µM
same,Specific index,[4],> 23
same,CC50,CEM-SS [8],> 100 µM
same,CC50,CEM-SS [5],80 µM
Cc1c(Sc2ccccc2)n(COCCO)c(=O)[nH]c1=O [HEPT],IC50,[7],> 6 µM
Cc1cnc(O)c([N+](=O)[O-])c1SC1=NCCS1,Specific index,CEM-SS [1],>1
same,IC50,[3],17 µM
same,CC50,CEM-SS [5],21.5 µM
Cc1cc(C)cc(Nc2c(C)cnc(O)c2[N+](=O)[O-])c1,Specific index,CEM-SS [1],>2
same,IC50,[3],45 µM
same,CC50,CEM-SS [5],> 100 µM
Cc1cc(O)nc(Sc2c(C)cnc(O)c2[N+](=O)[O-])n1,IC50,[3],> 100 µM
same,CC50,CEM-SS [5],> 100 µM
CCc1c(C)[nH]c(=O)c([N+](=O)[O-])c1Sc1cc(C)cc(C)c1,IC50,[7],0.03 µM
Cc1cc(C)nc(Sc2c(C)cnc(O)c2[N+](=O)[O-])n1,Specific index,CEM-SS [1],>1
same,IC50,[3],17.5 µM
same,CC50,CEM-SS [5],19.5 µM
Cc1c(Sc2ccccc2)n(COCc2ccccc2)c(=O)[nH]c1=O,IC50,[7],0.4 µM
CCc1c(Sc2cc(C)cc(C)c2)cc(O)nc1C,IC50,[7],0.4 µM
same,Specific index,CEM-SS [1],>20
same,IC50,[3],0.5 µM
same,CC50,CEM-SS [5],> 10 µM
CCOC(=O)c1c(Sc2cc(C)cc(C)c2)c(CC)c(C)[nH]c1=O,IC50,[7],0.6 µM
Cc1cnc(O)c([N+](=O)[O-])c1Sc1ccccn1,Specific index,CEM-SS [1],>1
same,IC50,[3],18 µM
same,CC50,CEM-SS [5],28.5 µM
CCOC(=O)Nc1c(O)ncc(C)c1Sc1cc(C)cc(C)c1,Specific index,CEM-SS [1],>13
same,IC50,[3],7.5 µM
same,CC50,CEM-SS [5],> 100 µM
Cc1cnc(O)c([N+](=O)[O-])c1Sc1nc2ccccc2s1,IC50,[3],14.5 µM
same,CC50,CEM-SS [5],13.5 µM
Cc1cnc(O)c([N+](=O)[O-])c1Sc1nc2ccccc2o1,Specific index,CEM-SS [1],>2
same,IC50,[3],5.5 µM
same,CC50,CEM-SS [5],16 µM
Cc1cc(C)cc(Sc2c(C)cnc(O)c2N)c1,IC50,[7],0.1 µM
same,Specific index,CEM-SS [1],>1000
same,IC50,CEM-SS [2],> 10 µM
same,IC50,[3],0.01 µM
same,CC50,CEM-SS [5],> 10 µM
Cc1cc(C)cc(Sc2c(C)cnc(O)c2NC(=O)Cc2ccccc2)c1,IC50,[3],> 10 µM
same,CC50,CEM-SS [5],> 10 µM
Cc1cnc(O)c([N+](=O)[O-])c1Sc1nc2ccccc2[nH]1,Specific index,CEM-SS [1],>1
same,IC50,[3],43.5 µM
same,CC50,CEM-SS [5],54.5 µM
CCc1cnc(O)c([N+](=O)[O-])c1Sc1cc(C)cc(C)c1,Specific index,CEM-SS [1],>111
same,IC50,CEM-SS [2],6.7 µM
same,IC50,[3],~0.09 µM
same,Specific index,[4],> 1
same,CC50,CEM-SS [5],> 10 µM
Cc1cnc(O)c([N+](=O)[O-])c1Sc1nccn1C,Specific index,CEM-SS [1],>1
same,IC50,[3],56 µM
same,CC50,CEM-SS [5],68.5 µM
Cc1cc(C)cc(Sc2c(C)cnc(O)c2NC=O)c1,Specific index,CEM-SS [1],>15
same,IC50,[3],6.6 µM
same,CC50,CEM-SS [5],> 100 µM
Cc1cccc(Sc2c(C)cnc(O)c2[N+](=O)[O-])c1,IC50,[7],> 10 µM
same,CC50,CEM-SS [5],> 10 µM
CCC(=O)Nc1c(O)ncc(C)c1Sc1cc(C)cc(C)c1,IC50,[7],> 4 µM
same,Specific index,CEM-SS [1],>2
same,IC50,[3],41.4 µM
same,CC50,CEM-SS [5],> 100 µM
Cc1cnc(O)c(N)c1Sc1nc2ccccc2o1,IC50,[3],8 µM
same,CC50,CEM-SS [5],7.5 µM
Cc1cc(C)cc(Sc2c(N)c(O)nc3ccccc23)c1,Specific index,CEM-SS [1],>36
same,IC50,CEM-SS [2],6.6 µM
same,IC50,[3],0.25 µM
same,Specific index,[4],> 1.5
same,CC50,CEM-SS [8],8.2 µM
same,CC50,CEM-SS [5],> 9 µM
CCc1c(C)nc(O)c([N+](=O)[O-])c1Sc1cc(C)cc(C)c1,Specific index,CEM-SS [1],>1666
same,IC50,CEM-SS [2],0.26 µM
same,IC50,[3],~0.006 µM
same,Specific index,[4],> 38
same,CC50,CEM-SS [5],> 10 µM
CCc1c(C)nc(O)c(N)c1Sc1cc(C)cc(C)c1,IC50,[7],0.015 µM
same,Specific index,CEM-SS [1],>714
same,IC50,CEM-SS [2],2.1 µM
same,IC50,[3],0.014 µM
same,Specific index,[4],> 4
same,CC50,CEM-SS [5],> 10 µM
Cc1cc(C)cc(Sc2c([N+](=O)[O-])c(O)nc3ccccc23)c1,Specific index,CEM-SS [1],>26
same,IC50,CEM-SS [2],> 10 µM
same,IC50,[3],3.8 µM
same,CC50,CEM-SS [5],> 100 µM
